Data published in PMC6218153 (Journal of Alzheimer's Disease Reports, 2018).
Where no end group is shown, it is not given here.

Assay: PK study in plasma and CSF after single IV, SC or IN dose
Type: in vivo, rat
Outline: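 Cannulated rats (jugular vein, intracisternal; n = 6/route) received a single dose in PBS: IV or SC ~11 mg/kg over 1 min, or IN ~5.5 mg/kg, 10 μL per nostril at 6-min intervals over 18 min. K2EDTA plasma was taken pre-dose to 165 min and CSF pre-dose to 150/180 min. LC/MS/MS (ESI+, 1007.55 > 876.35) with noncompartmental PK; CL = Dose/AUC. CSF ratio = dose-normalised CSF AUC relative to IV.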

[1] = rat, in vivo, 5.5 mg/kg, IN 5.5 mg/kg, CSF
[2] = rat, in vivo, inhaled or intranasal, 5.5 mg/kg, IN 5.5 mg/kg, plasma
[3] = rat, in vivo, sc, 11 mg/kg, SC 11 mg/kg, CSF
[4] = rat, in vivo, sc, 11 mg/kg, SC 11 mg/kg, plasma

Sequence: DEEEDEEL [P8, DEEEDEEL]
- P8 concentration in plasma (IV 11.0 mg/kg single dose, 130 min, Rat 1): 42.0 ng/mL
- P8 concentration in plasma (IV 11.0 mg/kg single dose, 130 min, Rat 2): 18.3 ng/mL
- P8 concentration in plasma (IV 11.0 mg/kg single dose, 130 min, Rat 3): 20.7 ng/mL
- P8 concentration in CSF (IV 11.0 mg/kg single dose, 150 min, Rat 1): 4.88 ng/mL
- P8 concentration in CSF (IV 11.0 mg/kg single dose, 150 min, Rat 2): 4.30 ng/mL
- P8 concentration in CSF (IV 11.0 mg/kg single dose, 150 min, Rat 3): 3.57 ng/mL
- P8 concentration in plasma (IV 11.0 mg/kg single dose, 165 min, Rat 1): 18.9 ng/mL
- P8 concentration in plasma (IV 11.0 mg/kg single dose, 165 min, Rat 3): 9.72 ng/mL
- P8 concentration in CSF (IV 11.0 mg/kg single dose, 180 min, Rat 1): 4.11 ng/mL
- P8 concentration in CSF (IV 11.0 mg/kg single dose, 180 min, Rat 3): 1.06 ng/mL
- P8 concentration in CSF (SC 11.0 mg/kg single dose, 10 min, Rat 1): 7.06 ng/mL
- P8 concentration in CSF (SC 11.0 mg/kg single dose, 10 min, Rat 2): 22.6 ng/mL
- P8 concentration in CSF (SC 11.0 mg/kg single dose, 10 min, Rat 3): 1.75 ng/mL
- P8 concentration in CSF (SC 11.0 mg/kg single dose, 30 min, Rat 1): 25.2 ng/mL
- P8 concentration in CSF (SC 11.0 mg/kg single dose, 30 min, Rat 2): 12.8 ng/mL
- P8 concentration in CSF (SC 11.0 mg/kg single dose, 30 min, Rat 3): 8.03 ng/mL
- P8 concentration in CSF (SC 11.0 mg/kg single dose, 60 min, Rat 1): 26.5 ng/mL
- P8 concentration in CSF (SC 11.0 mg/kg single dose, 60 min, Rat 2): 17.1 ng/mL
- P8 concentration in CSF (SC 11.0 mg/kg single dose, 60 min, Rat 3): 10.3 ng/mL
- P8 concentration in plasma (SC 11.0 mg/kg single dose, 70 min, Rat 2): 4,150 ng/mL
- P8 concentration in plasma (SC 11.0 mg/kg single dose, 70 min, Rat 3): 1,220 ng/mL
- P8 concentration in plasma (SC 11.0 mg/kg single dose, 90 min, Rat 1): 2,600 ng/mL
- P8 concentration in plasma (SC 11.0 mg/kg single dose, 90 min, Rat 2): 3,570 ng/mL
- P8 concentration in plasma (SC 11.0 mg/kg single dose, 90 min, Rat 3): 908 ng/mL
- P8 concentration in CSF (SC 11.0 mg/kg single dose, 100 min, Rat 1): 21.6 ng/mL
- P8 concentration in CSF (SC 11.0 mg/kg single dose, 100 min, Rat 2): 16.3 ng/mL
- P8 concentration in CSF (SC 11.0 mg/kg single dose, 100 min, Rat 3): 8.31 ng/mL
- P8 concentration in plasma (SC 11.0 mg/kg single dose, 110 min, Rat 1): 2,120 ng/mL
- P8 concentration in plasma (SC 11.0 mg/kg single dose, 110 min, Rat 2): 2,410 ng/mL
- P8 concentration in plasma (SC 11.0 mg/kg single dose, 110 min, Rat 3): 804 ng/mL
- P8 concentration in plasma (SC 11.0 mg/kg single dose, 130 min, Rat 1): 1,870 ng/mL
- P8 concentration in plasma (SC 11.0 mg/kg single dose, 130 min, Rat 2): 3,030 ng/mL
- P8 concentration in plasma (SC 11.0 mg/kg single dose, 130 min, Rat 3): 619 ng/mL
- P8 concentration in CSF (SC 11.0 mg/kg single dose, 150 min, Rat 1): 11.8 ng/mL
- P8 concentration in CSF (SC 11.0 mg/kg single dose, 150 min, Rat 2): 10.7 ng/mL
- P8 concentration in CSF (SC 11.0 mg/kg single dose, 150 min, Rat 3): 5.71 ng/mL
- P8 concentration in plasma (SC 11.0 mg/kg single dose, 165 min, Rat 1): 1,010 ng/mL
- P8 concentration in plasma (SC 11.0 mg/kg single dose, 165 min, Rat 2): 1,600 ng/mL
- P8 concentration in plasma (SC 11.0 mg/kg single dose, 165 min, Rat 3): 356 ng/mL
- mean plasma exposure, SC relative to IN, corrected for dose (rat): 25 fold
- percent of dose absorbed, SC relative to IN (rat): 25 fold
- ratio or relative % F across the blood-brain barrier, % of the plasma concentrations (rat): < 1%
- CSF Ratio (dose normalized CSF AUC of route / of IV dose) (rat, IN 5.5 mg/kg): 0.10±0.092
- Plasma: CSF Ratio (AUC) (rat, IN 5.5 mg/kg): 0.041±0.041
- Plasma: CSF Ratio (Cmax) (rat, IN 5.5 mg/kg): 0.064±0.093
- Tmax (rat, IN 5.5 mg/kg, CSF): 27 ± 29 min
- CSF exposure as % of plasma exposure (rat, IV): about 0.5%
- Plasma: CSF Ratio (AUC) (rat, IV 11 mg/kg): 0.0052±0.0015
- peak CSF Cmax (rat, IV 11 mg/kg, CSF, at the 10-min time point (first time point)): 65.6 ng/mL
- t1/2 (rat, IV 11 mg/kg, plasma, terminal, 11 mg/kg): 21.9 ± 8.18 min
- clearance as share of hepatic liver blood flow (rat, IV, based on a 70 mL/min/kg estimate): about 25%
- CSF exposure as % of plasma exposure (rat, SC): about 0.5%
- CSF Ratio (dose normalized CSF AUC of route / of IV dose) (rat, SC 11 mg/kg): 0.72±0.29
- Plasma: CSF Ratio (AUC) (rat, SC 11 mg/kg): 0.0055±0.00054
- Plasma: CSF Ratio (Cmax) (rat, SC 11 mg/kg): 0.0037±0.0005
- AUC [1]: 5.5 ng·h/mL
- Cmax [1]: 12.4 ± 17.7 ng/mL
- Tmax (rat, in vivo, 5.5 mg/kg, Tmax, IN 5.5 mg/kg, CSF): 26.7 min
- bioavailability (rat, in vivo, inhaled or intranasal, 5.5 mg/kg): 2.8 ± 0.88%
- AUC [2]: 146 ng·h/mL
- Cmax [2]: 197 ± 62.7 ng/mL
- Tmax (rat, in vivo, inhaled or intranasal, 5.5 mg/kg, Tmax, IN 5.5 mg/kg, plasma): 5 min
- Vd (rat, in vivo, iv, 11 mg/kg): 0.546 ± 0.306 L/kg
- clearance (rat, in vivo, iv, 11 mg/kg): 17.6 ± 5.65 mL/min/kg
- AUC (rat, in vivo, iv, 11 mg/kg, IV 11 mg/kg, CSF): 54.5 ng·h/mL
- AUC (rat, in vivo, iv, 11 mg/kg, IV 11 mg/kg, plasma): 11300 ng·h/mL
- half-life (rat, in vivo, iv, 11 mg/kg, t1/2, rat, IV 11 mg/kg, plasma, terminal): 22 ± 8.2 min
- bioavailability (rat, in vivo, sc, 11 mg/kg): 65 ± 21%
- AUC [3]: 39.7 ng·h/mL
- AUC [4]: 7380 ng·h/mL
- Cmax [3]: 19.8 ± 8.46 ng/mL
- Cmax [4]: 5390 ng/mL
- Tmax (rat, in vivo, sc, 11 mg/kg, Tmax, SC 11 mg/kg, CSF): 43 min
- Tmax (rat, in vivo, sc, 11 mg/kg, Tmax, SC 11 mg/kg, plasma): 25 min
